According to ChEMBL document CHEMBL4725492, “Dioxane-Linked Amide Derivatives as Novel Bacterial Topoisomerase Inhibitors against Gram-Positive Staphylococcus aureus” (ACS Med Chem Lett, 2020):
Values after ≈ are worked out from the molar mass of the structure shown. Active and inactive are the calls of the source. No cut-off for these calls is given here.

Legend:
Staphylococcus aureus [1] = assay: Antibacterial activity against Staphylococcus aureus D83N by CLSI based agar dilution method; type: functional
Staphylococcus aureus [2] = assay: Antibacterial activity against Staphylococcus aureus ATCC 29213 by CLSI based agar dilution method; type: functional
Staphylococcus aureus [3] = assay: Antibacterial activity against Staphylococcus aureus USA300 by CLSI based agar dilution method; type: functional
Staphylococcus aureus [4] = assay: Antibacterial activity against Staphylococcus aureus 3527 by CLSI based agar dilution method; type: functional
DNA gyrase = DNA gyrase (Staphylococcus aureus, UniProt P0A0K8+P20831); assay: Inhibition of Staphylococcus aureus DNA gyrase using relaxed pBR322 as substrate by gel electrophoresis; type: protein-complex assay
Topoisomerase IV [5] = molecular target: Topoisomerase IV (Staphylococcus aureus, UniProt P0C1S7+P0C1U9); assay: (§1) Inhibition of Staphylococcus aureus topoisomerase-4 assessed as reduction in decatenation of kinetoplast DNA agarose gel electrophoresis method; type: protein-complex assay
[6] = molecular target: DNA topoisomerase 2-alpha (Homo sapiens, UniProt P11388); assay: Inhibition of human topoisomerase 2alpha
In short: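 Human topoisomerase IIα decatenation activity was tested at a single concentration of 100 μM and reported as percent inhibition.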

[7] = molecular target: T1, DNA gyrase (Staphylococcus aureus) (UniProt P0A0K8+P20831); assay: Inhibition of Staphylococcus aureus DNA gyrase assessed as single-strand break at 20 uM using relaxed pBR322 as substrate by ethidium bromide-based gel electrophoresis; type: protein-complex assay
In short: (§2)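 S. aureus gyrase-mediated DNA cleavage: compound was incubated with enzyme and DNA, and products were resolved on an ethidium-stained gel into negatively supercoiled, nicked (single-strand break) and linear (double-strand break) forms. Lane fluorescence was corrected for differential band emission. Percent of each form was calculated, and enzyme-only cleavage was subtracted. Concentrations spanned 0.1 nM–200 μM, with a 20 μM single-point screen. Results are mean ± SD or range.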

[8] = molecular target: T1, DNA gyrase (Staphylococcus aureus); assay: Inhibition of Staphylococcus aureus DNA gyrase assessed as double-strand break at 20 uM using relaxed pBR322 as substrate by ethidium bromide-based gel electrophoresis; type: protein-complex assay; in short: as §2
[9] = molecular target: Voltage-gated inwardly rectifying potassium channel KCNH2 (Homo sapiens, UniProt Q12809); assay: Inhibition of human ERG; conditions: for INH: human
[10] = molecular target: T1, DNA gyrase (Staphylococcus aureus); assay: Inhibition of Staphylococcus aureus DNA gyrase assessed as single-strand break using relaxed pBR322 as substrate by ethidium bromide-based gel electrophoresis; type: protein-complex assay; in short: as §2
[11] = molecular target: T1, DNA gyrase (Staphylococcus aureus); assay: Inhibition of Staphylococcus aureus DNA gyrase assessed as double-strand break at upto 100 uM using relaxed pBR322 as substrate by ethidium bromide-based gel electrophoresis; type: protein-complex assay; conditions: dose microM <=100; in short: as §2
K562 = assay: Growth inhibition of human K562 cells incubated for 48 hrs by sulforhodamine B assay; type: functional
Topoisomerase IV [12] = molecular target: Topoisomerase IV (Staphylococcus aureus, UniProt P0C1U9+P0C1S7); assay: as §1; type: protein-complex assay
[13] = Growth inhibition of human K/VP.5 cells incubated for 48 hrs by sulforhodamine B assay; type: functional

SMILES | MIC (Staphylococcus aureus [1]) [mg/L] | MIC (Staphylococcus aureus [2]) [mg/L] | MIC (Staphylococcus aureus [3]) [mg/L] | MIC (Staphylococcus aureus [4]) [mg/L] | IC50 (DNA gyrase) [µM] | IC50 (Topoisomerase IV [5]) [µM] | inhibition (INH) [6] | inhibition [7] | inhibition [8] | IC50 [9] [µM] | inhibition [10] | inhibition [11] | INH (K562) [µM] | IC50 (Topoisomerase IV [12]) | INH [13] [µM] | INH [9] [µM]
COc1ccc2nccc(CC[C@H]3OC[C@H](NC(=O)c4cccnc4)CO3)c2c1 | 128 (≈ 325 µM) | 256 (≈ 651 µM) | 128 (≈ 325 µM) | 128 (≈ 325 µM) | – | – | – | – | – | – | – | – | – | – | – | –
COc1ccc2nccc(CC[C@H]3OC[C@H](NC(=O)[C@H]4CC[C@@H](O)CC4)CO3)c2c1 | > 64 | > 64 | > 64 | > 64 | – | – | – | – | – | – | – | – | – | – | – | –
COc1ccc(C(=O)N[C@H]2CO[C@H](CCc3ccnc4ccc(OC)cc34)OC2)cc1 | 32 (≈ 75.7 µM) | 4 (≈ 9.47 µM) | 8 (≈ 18.9 µM) | 16 (≈ 37.9 µM) | 3.9 | 106 | Not Active | – | – | – | – | – | – | – | – | –
COc1ccc2nccc(CC[C@H]3OC[C@H](NC(=O)c4ccccc4Cl)CO3)c2c1 | > 256 | 256 (≈ 600 µM) | > 256 | > 256 | – | – | – | – | – | – | – | – | – | – | – | –
COc1ccc2nccc(CC[C@H]3OC[C@H](NC(=O)c4ccc5c(c4)OCCO5)CO3)c2c1 | > 32 | 1 (≈ 2.22 µM) | 1 (≈ 2.22 µM) | 0.5 (≈ 1.11 µM) | 3.7 | > 200 | – | Active | inactive | > 100 | Dose-dependent effect | inactive | – | – | – | –
COc1ccc2nccc(CC[C@H]3OC[C@H](NC(=O)[C@H]4CC[C@H](O)CC4)CO3)c2c1 | > 64 | > 64 | > 64 | > 64 | – | – | – | – | – | – | – | – | – | – | – | –
COc1ccc2nccc(CC[C@H]3OC[C@H](NC(=O)c4ccc(OC(F)(F)F)cc4)CO3)c2c1 | > 32 | 0.5 (≈ 1.05 µM) | 1 (≈ 2.1 µM) | 2 (≈ 4.2 µM) | 1.4 | – | Not Active | Active | inactive | – | – | – | 11 | Not Active | 9 | > 10
COc1ccc2nccc(CC[C@H]3OC[C@H](NC(=O)[C@H]4CC[C@H](N)CC4)CO3)c2c1 | > 64 | > 64 | > 64 | > 64 | – | – | – | – | – | – | – | – | – | – | – | –
COc1ccc2nccc(CC[C@H]3OC[C@H](NC(=O)C4COc5ccccc5O4)CO3)c2c1 (stereo partly specified) | > 64 | > 64 | > 64 | > 64 | – | – | – | – | – | – | – | – | – | – | – | –
COc1ccc2nccc(CC[C@H]3OC[C@H](NC(=O)[C@H]4CC[C@H](C)CC4)CO3)c2c1 | > 32 | 4 (≈ 9.7 µM) | 8 (≈ 19.4 µM) | 8 (≈ 19.4 µM) | – | – | – | – | – | – | – | – | – | – | – | –
COc1ccc2nccc(CC[C@H]3OC[C@H](NC(=O)CC4CCCCC4)CO3)c2c1 | > 64 | > 64 | > 64 | > 64 | – | – | – | – | – | – | – | – | – | – | – | –
COc1ccc2nccc(CC[C@H]3OC[C@H](NC(=O)c4cccc(Cl)c4)CO3)c2c1 | > 32 | 2 (≈ 4.68 µM) | 1 (≈ 2.34 µM) | 1 (≈ 2.34 µM) | 0.32 | – | – | Active | inactive | – | – | – | <200 | Not Active | 50 | > 3
COc1ccc2nccc(CC[C@H]3OC[C@H](NC(=O)C4Cc5ccccc5CO4)CO3)c2c1 (stereo partly specified) | > 64 | > 64 | > 64 | > 64 | – | – | – | – | – | – | – | – | – | – | – | –
COc1ccc2nccc(CC[C@H]3OC[C@H](NC(=O)c4ccc(Cl)c(Cl)c4)CO3)c2c1 | > 32 | 0.125 (≈ 0.271 µM) | 0.125 (≈ 0.271 µM) | 0.5 (≈ 1.08 µM) | 0.59 | > 200 | – | Active | inactive | – | – | – | – | – | – | –
COc1ccc2nccc(CC[C@H]3OC[C@H](NC(=O)c4ccc(C)cc4)CO3)c2c1 | > 32 | 1 (≈ 2.46 µM) | 1 (≈ 2.46 µM) | 2 (≈ 4.92 µM) | 0.41 | – | Not Active | Active | inactive | – | – | – | 18 | Not Active | 17 | > 30
COc1ccc2nccc(CC[C@H]3OC[C@H](NC(=O)c4ccccn4)CO3)c2c1 | > 256 | > 256 | > 256 | > 256 | – | – | – | – | – | – | – | – | – | – | – | –
